Consider 27 molecules from ChEMBL document CHEMBL1681778, “Synthesis and biological evaluation of 2,4-diaminoquinazoline derivatives as novel heat shock protein 90 inhibitors” (Bioorg Med Chem Lett, 2011).

Assay [1] has as its system DU-145. Put plainly: Cytotoxicity against human DU145 cells after 2 days by MTT assay. It is filed as functional, cell-based. The settings on record: DU-145, 48 h. In a few lines: (§1)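 Cells grown in RPMI 1640 with 10% heat-inactivated FBS at 37 °C and 5% CO2. Seeded at 3 × 10³ cells/well, then given a range of sample concentrations in duplicate for two days. Read by MTT-type dye and solubilization/stop solution, left overnight at room temperature to dissolve formazan, with OD at 570 nm.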
A general note: Tetrazolium dyes change colour on reduction, which living cells bring about.

Assay [2] concerns HT-29. Put plainly: Cytotoxicity against human HT-29 cells after 2 days by MTT assay. It is filed as functional, cell-based. The settings on record: HT-29, 48 h. The method, boiled down: as §1
The subject of assay [3] is MCF7. Put plainly: Cytotoxicity against human MCF7 cells at 10 uM after 2 days by MTT assay. It is filed as functional. The settings on record: MCF7, 48 h.
Assay [4] is described as follows: Cytotoxicity against human A375P cells after 2 days by MTT assay. The settings on record: 48 h. The format is functional, cell-based. The method, boiled down: as §1
The test system of assay [5] is HCT-116. As to the kind of experiment: Cytotoxicity against human HCT116 cells after 2 days by MTT assay. The note with it: HCT-116, 48 h. The format is functional, cell-based. The method, boiled down:
as §1

Assay [6] concerns DU-145. As to the kind of experiment: Cytotoxicity against human DU145 cells at 10 uM after 2 days by MTT assay. The note with it: DU-145, 48 h. The format is functional.
Assay [7] deals with HCT-116. Put plainly: Cytotoxicity against human HCT116 cells at 10 uM after 2 days by MTT assay. The format is functional. The settings on record: HCT-116, 48 h.
Assay [8] deals with HT-29. As to the kind of experiment: Cytotoxicity against human HT-29 cells at 10 uM after 2 days by MTT assay. The settings on record: HT-29, 48 h. The format is functional.
Assay [9] relates to MCF7. As to the kind of experiment: Cytotoxicity against human MCF7 cells after 2 days by MTT assay. The format is functional, cell-based. The settings on record: MCF7, 48 h. The method, boiled down:
as §1

For assay [10], the target named is T1, Heat shock protein HSP90 (Homo sapiens) (UniProt P07900+P08238). As to the kind of experiment: Inhibition of HSP90 in human MCF7 cells assessed as reduction of Her2 protein level at 5 uM after 24 hrs by Western blotting relative to control. The format is cell-based. In a few lines:
(§2)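 MCF-7 cells seeded at 10⁵ cells/well and grown to 60% confluency. Treated with compounds at 5 µM in 0.4% DMSO for 24 h, with DMSO alone as control. Her2 and Hsp70 levels detected by western blot.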

The target of assay [11] is T1, Heat shock protein HSP90 (Homo sapiens). Put plainly: Inhibition of HSP90 in human MCF7 cells assessed as induction of HSP70 expression at 5 uM after 24 hrs by Western blotting. The format is cell-based. The method, boiled down: as §2
(Immunoblotting shows a protein as a band on a membrane.)

A short description of assay [12]: Cytotoxicity against human A375P cells at 10 uM after 2 days by MTT assay. The format is functional. The settings on record: 48 h.

Calls of active or inactive are those of the source. The rule behind the calls is not given here. Bounds are passed on as bounds.

What is called IC50 is the concentration that inhibits the measured activity by half. High values mean weaker potency in that assay, low ones greater potency in that assay. One may read the inhibition as the percentage by which the read-out fell short of the control.

Consider `CN(C)CCCNc1nc(NCc2ccco2)c2ccccc2n1`, for which the IC50 in assay [1] amounted to 51 µM; in [2], 4.45 µM.
With `Fc1ccc2nc(NCCN3CCN(c4cccc(Cl)c4Cl)CC3)nc(NCc3ccco3)c2c1`, in assay [3], the inhibition at 10 µM was 95.5%. Moreover, the concentration for half-maximal inhibition (IC50) is 2.42 µM in assay [4] and 1.01 µM in assay [5].
Turning to `CCCCCNc1nc(NCc2ccco2)c2cc(F)ccc2n1`, the IC50 in assay [1] was determined as 7.24 µM; in [2], 4.03 µM; in [4], 7.34 µM; in assay [5], 4.1 µM. Moreover, the figures for the inhibition at 10 µM in assay [3], in assay [6] and in assay [7] were 94.4%, 83.6% and 94.2%, respectively.
Turning to `COc1ccc(Nc2nc(NCc3ccco3)c3cc(F)ccc3n2)cc1`, the inhibition at 10 µM in [8] was 86.2%; in assay [6] it was 55.4%; in assay [7], 74%. The IC50 in assay [1] stood at 11.6 µM; in [2] it was 4.34 µM; in [4] it was 7.66 µM; in assay [5] it was 6.15 µM.
As to `Clc1cccc(N2CCN(CCCCNc3nc(NCc4ccco4)c4ccccc4n3)CC2)c1Cl`, the inhibition at 10 µM in assay [8] was 94.8%; in assay [3], 95.8%; in assay [6], 94.3%; in assay [7], 94.7%. The IC50 in assay [1] came to 3.87 µM; in assay [2], 3.37 µM; in [9], 2.97 µM; in [4] it was 3.75 µM; in assay [5], 3.2 µM. Besides, in assay [10], the inhibition is above 50%. Also, the inhibition entry in [11] is “Active”.
The molecule `COc1cccc2c1C(=O)c1c(O)c3c(c(O)c1C2=O)C[C@@](O)(C(=O)CO)C[C@@H]3O[C@H]1C[C@H](N)[C@H](O)[C@H](C)O1` [DOXORUBICIN] gave an IC50 in [2] of 0.82 µM. That is a sub-micromolar value.
Regarding `CCCCNc1nc(NCc2ccco2)c2cccc(F)c2n1`, the inhibition at 10 µM in [3] came out at 87%. In addition, the IC50 amounted to 2.63 µM in assay [4] and 1.33 µM in [5].
On to `Clc1cccc(N2CCN(CCCNc3nc(NCc4ccco4)c4ccccc4n3)CC2)c1Cl`, for which the inhibition at 10 µM amounted to 94.1% in assay [8], 95.8% in assay [3], 93.2% in assay [6] and 94.5% in [7]. The IC50 in [1] worked out at 3.71 µM; in assay [2], 3.37 µM; in assay [9] it was 2.98 µM; in assay [4], 3.36 µM; in assay [5], 3.36 µM. Also, in [10], the inhibition is above 50%. In [11], the inhibition entry was “Active”.
On to `Cc1cccc(N2CCN(CCCNc3nc(NCc4ccco4)c4cc(F)ccc4n3)CC2)c1C`, for which the inhibition at 10 µM in assay [8] is 96.7%; in [6], 95.9%; in assay [7], 97.3%; in [12], 97.6%. Also, the IC50 in [1] is 2.66 µM; in assay [2] it was 1.05 µM; in [4] it was 2.83 µM; in [5], 1.14 µM.
Take `CCN(CC)CCNc1nc(NCc2ccco2)c2cc(F)ccc2n1`: the inhibition at 10 µM in assay [8] came to 27.5%; in assay [6], 26.6%; in assay [7], 26.4%; in assay [12] it was 7.67%.
Consider `Fc1ccc2nc(NCCCCN3CCN(c4cccc(Cl)c4Cl)CC3)nc(NCc3ccco3)c2c1`, for which the inhibition at 10 µM in assay [8] worked out at 96.3%; in assay [6], 95.5%; in [7] it was 97.1%; in assay [12], 97.3%. The IC50 is 0.67 µM in assay [1], 0.39 µM in assay [2], 2.65 µM in assay [4] and 0.52 µM in [5].
Turning to `c1coc(CNc2nc(NCCCN3CCOCC3)nc3ccccc23)c1`, the IC50 in assay [1] amounted to 79.9 µM; in [2], 23.9 µM.
In the case of `CCN(CC)CCNc1nc(NCc2ccco2)c2ccccc2n1`, the inhibition at 10 µM was found to be 75.1% in [8], 28.5% in [6] and 62.6% in assay [7]. For the same molecule, the IC50 in [1] is above 100 µM; in [2], 11.3 µM; in [4], 34.9 µM; in [5], 25.9 µM.
Take `Cc1cccc(N2CCN(CCCNc3nc(NCc4ccco4)c4ccccc4n3)CC2)c1C`: the inhibition at 10 µM in [8] was 94%; in assay [3] it was 95.9%; in [6] it was 91.5%; in assay [7], 93.2%. In addition, the half-inhibitory concentration (IC50) in [1] is 0.93 µM; in [2] it was 0.84 µM; in assay [9] it was 3.31 µM; in assay [4], 3.04 µM; in assay [5], 0.77 µM. The inhibition in assay [10] is below 50%. Also, the inhibition result in [11] is “Active”.
`Cc1cccc(N2CCN(CCCCNc3nc(NCc4ccco4)c4ccccc4n3)CC2)c1C`: the inhibition at 10 µM in assay [8] turned out to be 94.2%; in assay [3] it was 95.8%; in assay [6], 93.6%; in assay [7], 94.3%. Also, the IC50 is 1.07 µM in assay [1]; 0.86 µM in [2]; 3.14 µM in assay [9]; 3.9 µM in assay [4]; 0.84 µM in assay [5]. In addition, in assay [10], the inhibition was above 50%. In addition, in [11], the inhibition result is “Active”.
Turning to `Fc1ccc2nc(NCCCCN3CCOCC3)nc(NCc3ccco3)c2c1`, the inhibition at 10 µM in [8] was 76.8%; in assay [6] it was 57.6%; in [7], 82%; in assay [12] it was 62%. Further, the IC50 in [1] came to 6.46 µM; in assay [2], 1.36 µM; in assay [4], 4.44 µM; in [5], 2.14 µM.
In assay [9], `c1coc(CNc2nc(NCCN3CCOCC3)nc3ccccc23)c1` came in with an IC50 of 2.12 µM. In [3], this molecule showed an inhibition at 10 µM of 95.8%.
For `CCCCNc1nc(NCc2ccco2)c2ccccc2n1`, the inhibition at 10 µM in assay [8] stood at 92.3%; in [3], 66.7%; in assay [6], 89.9%; in [7], 94.8%. For the same molecule, the IC50 in assay [1] came to 4.99 µM; in assay [2] it was 2.94 µM; in assay [4] it was 9.2 µM; in assay [5], 5.47 µM.
For `CCCCCNc1nc(NCc2ccco2)c2ccccc2n1`, the figures for the IC50 in assay [1] and in [2] were 11.5 µM and 6.73 µM, respectively.
In the case of `COc1ccc(Nc2nc(NCc3ccco3)c3ccccc3n2)cc1`, the IC50 in [1] came out at 35 µM; in assay [2], 12.2 µM. For the same molecule, at 10 µM the inhibition in assay [3] was 64.5%.
As for `Fc1ccc2nc(NCCN3CCOCC3)nc(NCc3ccco3)c2c1`, the inhibition at 10 µM in assay [8] worked out at 9.68%; in assay [6], 27.8%; in [7], 12.8%; in assay [12] it was 28.6%.
With `CCCCNc1nc(NCc2ccco2)c2cc(F)ccc2n1`, the inhibition at 10 µM in assay [8] came out at 88.1%; in [6], 75.4%; in assay [7], 87.8%. Also, the IC50 in assay [1] worked out at 5.91 µM; in assay [2], 3.04 µM; in assay [4], 8.48 µM; in assay [5] it was 4.31 µM.
As for `Fc1ccc2nc(NCCCN3CCOCC3)nc(NCc3ccco3)c2c1`, the inhibition at 10 µM in [8] was 83.1%; in assay [6], 26.7%; in [7], 52.1%. Besides, the half-maximal inhibitory concentration (IC50) in [1] was above 100 µM; in assay [2], 9.32 µM; in [4], 22.5 µM; in assay [5], 25.3 µM.
As for `CN(C)CCNc1nc(NCc2ccco2)c2ccccc2n1`, the inhibition at 10 µM came out at 21.7% in assay [8] and 20% in [6].
`c1coc(CNc2nc(NCCCCN3CCOCC3)nc3ccccc23)c1`: the inhibition at 10 µM in [8] came out at 68.7%; in assay [6], 52.3%; in assay [7], 79.8%; in [12], 59.2%. Further, the IC50 in assay [1] stood at 6.24 µM; in [2], 1.34 µM; in [4] it was 5.23 µM; in [5], 2.1 µM.
For `c1coc(CNc2nc(NCCCN3CCCC3)nc3ccccc23)c1`, the results for the inhibition at 10 µM in assay [8], in assay [6] and in assay [7] were 87.5%, 40.1% and 67.5%, respectively. Further, the IC50 in assay [1] was determined as 35.3 µM; in assay [2], 6.01 µM; in [4], 19.4 µM; in assay [5] it was 16.1 µM.
`Cc1cccc(N2CCN(CCCCNc3nc(NCc4ccco4)c4cc(F)ccc4n3)CC2)c1C`: the inhibition at 10 µM in assay [8] is 96.1%; in assay [3], 97.7%; in [6], 93.4%; in [7] it was 97.4%; in [12], 97.5%. The IC50 came out at 3.32 µM in [1]; 1.83 µM in assay [2]; 3.13 µM in [9]; 3.28 µM in assay [4]; 0.82 µM in assay [5]. Moreover, in assay [10], the inhibition is below 50%. Further, the inhibition entry in assay [11] was “Active”.
